{"source": "ChEMBL document CHEMBL4665798", "about": "“Novel Human Urate Transporter 1 Inhibitors as Hypouricemic Drug Candidates with Favorable Druggability” (J Med Chem, 2020)", "key": {"[1]": {"experiment": "Oral bioavailability in Sprague-Dawley rat at 10 mg/kg by LC-MS analysis", "format": "ADME, organism-based", "details": "in vivo", "in_short": "(§1)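 Male Sprague-Dawley rats, two groups, dosed iv or orally; compound in PEG 400/normal saline (70/30, V/V). Oral blood from sinus jugularis at 5 min to 24 h, plasma by centrifugation at 2200 g, stored -20 °C. Plasma with internal standard precipitated by methanol, quantified by LC-MS against spiked blank-plasma standard curves. Mean ± SD, n = 5.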"}, "Mus musculus": {"test_system": "Mus musculus", "experiment": "Hypouricemic activity in Kunming mouse model of xanthine/potassium oxonate-induced acute hyperuricemia assessed as decrease in serum uric acid level at 2 mg/kg administered 3 hrs prior to xanthine/potassium oxonate and measured after 6 hrs relative to control", "format": "functional", "parameters": "scale not given: the % may be the effect or the level left", "details": "time 9 hrs", "in_short": "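Male Kunming mice, hyperuricemia induced by intragastric xanthine plus subcutaneous potassium oxonate (0.2 mL each). […] Groups: normal vehicle, untreated model, active control, test. Serum uric acid measured. Decrease ratio = (model SUA − compound SUA)/(model SUA − vehicle SUA).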"}, "[2]": {"experiment": "AUC (0 to t) in Sprague-Dawley rat at 10 mg/kg, po by LC-MS analysis", "format": "ADME, organism-based", "parameters": "dose 10 mg/kg", "details": "in vivo", "in_short": "as §1"}, "[3]": {"experiment": "Tmax in Sprague-Dawley rat at 10 mg/kg, po by LC-MS analysis", "format": "ADME, organism-based", "details": "in vivo", "in_short": "as §1"}, "[4]": {"experiment": "AUC (0 to infinity) in Sprague-Dawley rat at 10 mg/kg, po by LC-MS analysis", "format": "ADME, organism-based", "parameters": "time infinity, route oral, dose 10 mg/kg", "details": "in vivo", "in_short": "as §1"}, "[5]": {"experiment": "Half-life in Sprague-Dawley rat at 1 mg/kg, iv by LC-MS analysis", "format": "ADME, organism-based", "details": "in vivo"}, "[6]": {"experiment": "MRT (0 to infinity) in Sprague-Dawley rat at 10 mg/kg, po by LC-MS analysis", "format": "ADME, organism-based", "details": "in vivo", "in_short": "as §1"}, "[7]": {"experiment": "Half-life in Sprague-Dawley rat at 10 mg/kg, po by LC-MS analysis", "format": "ADME, organism-based", "details": "in vivo", "in_short": "as §1"}, "[8]": {"target": "T1, Solute carrier family 2, facilitated glucose transporter member 9 (Homo sapiens, UniProt Q9NRM0)", "T1 sequence (Q9NRM0 whole entry)": "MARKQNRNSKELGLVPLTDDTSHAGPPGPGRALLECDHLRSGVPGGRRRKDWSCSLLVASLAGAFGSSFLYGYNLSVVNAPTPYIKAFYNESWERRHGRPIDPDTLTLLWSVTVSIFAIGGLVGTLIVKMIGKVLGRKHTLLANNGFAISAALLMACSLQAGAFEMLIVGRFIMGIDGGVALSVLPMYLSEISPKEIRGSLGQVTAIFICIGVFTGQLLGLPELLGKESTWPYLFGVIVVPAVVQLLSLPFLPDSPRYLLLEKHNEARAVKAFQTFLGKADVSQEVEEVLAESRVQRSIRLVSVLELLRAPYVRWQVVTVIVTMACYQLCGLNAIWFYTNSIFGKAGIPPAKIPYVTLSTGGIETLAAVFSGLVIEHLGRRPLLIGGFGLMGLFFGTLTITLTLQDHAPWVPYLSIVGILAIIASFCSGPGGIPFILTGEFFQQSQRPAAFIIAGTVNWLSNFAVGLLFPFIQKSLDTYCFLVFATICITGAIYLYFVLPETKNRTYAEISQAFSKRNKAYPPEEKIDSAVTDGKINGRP", "experiment": "Inhibition of GLUT9 (unknown origin)"}, "[9]": {"experiment": "Cmax in Sprague-Dawley rat at 10 mg/kg, po by LC-MS analysis", "format": "ADME, organism-based", "parameters": "route oral, dose 10 mg/kg", "details": "in vivo", "in_short": "as §1"}, "[10]": {"experiment": "Tmax in male Kunming mouse at 500 mg/kg, po by LC-MS/MS analysis", "format": "ADME, organism-based", "details": "in vivo", "in_short": "(§2)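 Male Kunming mice given oral compound in PEG 400/normal saline (70/30, V/V). Blood from submandibular or saphenous vein into K2EDTA tubes at 0.25 to 72 h. Plasma spun at 3200g near 4 °C, kept -70 °C, precipitated with acetonitrile plus dexamethasone internal standard. Quantified by LC-MS/MS against spiked blank-plasma standard curves.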"}, "[11]": {"experiment": "Tmax in male Kunming mouse at 50 mg/kg, po by LC-MS/MS analysis", "format": "ADME, organism-based", "details": "in vivo", "in_short": "(§3)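 Male Kunming mice, ten in total, split into five groups; single oral dose in PEG 400/normal saline (70/30, v/v). Blood taken from submandibular or saphenous vein into K2EDTA tubes at 0.25, 0.5, 1, 2, 4, 8, 24, 48, 72 h. Plasma spun at about 4 °C and kept at -70 °C. Acetonitrile precipitation with dexamethasone internal standard, then LC-MS/MS against plasma standard curves.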"}, "[12]": {"experiment": "MRT (0 to infinity) in male Kunming mouse at 500 mg/kg, po by LC-MS/MS analysis", "format": "ADME, organism-based", "details": "in vivo", "in_short": "as §2"}, "[13]": {"experiment": "AUC (0 to infinity) in male Kunming mouse at 500 mg/kg, po by LC-MS/MS analysis", "format": "ADME, organism-based", "parameters": "time infinity, route oral, dose 500 mg/kg", "details": "in vivo", "in_short": "as §2"}, "[14]": {"experiment": "AUC (0 to t) in male Kunming mouse at 50 mg/kg, po by LC-MS/MS analysis", "format": "ADME, organism-based", "parameters": "dose 50 mg/kg", "details": "in vivo", "in_short": "as §3"}, "[15]": {"experiment": "AUC (0 to infinity) in male Kunming mouse at 50 mg/kg, po by LC-MS/MS analysis", "format": "ADME, organism-based", "parameters": "route oral, time infinity, dose 50 mg/kg", "details": "in vivo", "in_short": "as §3"}, "[16]": {"experiment": "Half-life in male Kunming mouse at 500 mg/kg, po by LC-MS/MS analysis", "format": "ADME, organism-based", "details": "in vivo", "in_short": "as §2"}, "[17]": {"experiment": "AUC (0 to t) in male Kunming mouse at 500 mg/kg, po by LC-MS/MS analysis", "format": "ADME, organism-based", "parameters": "dose 500 mg/kg", "details": "in vivo", "in_short": "as §2"}, "[18]": {"target": "Voltage-gated inwardly rectifying potassium channel KCNH2 (Homo sapiens, UniProt Q12809)", "sequence (Q12809 whole entry)": "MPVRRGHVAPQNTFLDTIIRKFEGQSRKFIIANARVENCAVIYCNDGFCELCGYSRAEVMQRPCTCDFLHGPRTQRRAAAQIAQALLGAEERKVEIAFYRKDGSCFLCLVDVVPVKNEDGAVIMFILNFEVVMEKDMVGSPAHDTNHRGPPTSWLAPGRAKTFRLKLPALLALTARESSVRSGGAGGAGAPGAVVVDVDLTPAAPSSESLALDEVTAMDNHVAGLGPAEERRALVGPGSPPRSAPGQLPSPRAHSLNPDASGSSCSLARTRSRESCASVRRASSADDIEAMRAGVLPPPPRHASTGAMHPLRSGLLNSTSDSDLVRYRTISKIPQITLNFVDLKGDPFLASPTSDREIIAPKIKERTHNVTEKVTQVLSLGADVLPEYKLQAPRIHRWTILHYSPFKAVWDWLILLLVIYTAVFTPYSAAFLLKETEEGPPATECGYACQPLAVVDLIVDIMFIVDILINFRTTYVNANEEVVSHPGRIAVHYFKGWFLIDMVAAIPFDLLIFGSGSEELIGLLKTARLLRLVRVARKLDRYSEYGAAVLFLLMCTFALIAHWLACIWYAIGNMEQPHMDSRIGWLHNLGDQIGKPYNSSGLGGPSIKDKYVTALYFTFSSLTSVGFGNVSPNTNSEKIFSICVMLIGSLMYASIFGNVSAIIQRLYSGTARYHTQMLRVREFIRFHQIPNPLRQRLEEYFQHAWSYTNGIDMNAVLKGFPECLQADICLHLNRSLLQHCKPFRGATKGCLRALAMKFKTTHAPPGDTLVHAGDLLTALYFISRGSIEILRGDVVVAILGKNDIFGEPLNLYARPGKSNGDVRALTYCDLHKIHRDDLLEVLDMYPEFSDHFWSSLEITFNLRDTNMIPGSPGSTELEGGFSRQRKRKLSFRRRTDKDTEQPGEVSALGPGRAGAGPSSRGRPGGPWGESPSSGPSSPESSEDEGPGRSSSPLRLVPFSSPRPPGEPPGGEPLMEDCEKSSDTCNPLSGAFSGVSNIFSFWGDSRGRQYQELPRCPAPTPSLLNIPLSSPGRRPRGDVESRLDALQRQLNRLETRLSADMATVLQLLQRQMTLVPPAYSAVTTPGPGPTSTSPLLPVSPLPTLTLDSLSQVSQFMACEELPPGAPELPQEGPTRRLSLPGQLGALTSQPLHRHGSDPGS", "experiment": "Inhibition of human ERG expressed in HEK293 cells at -80 mV holding potential by whole cell voltage patch clamp assay", "format": "cell-based", "in_short": "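Manual patch clamp on HEK293 cells stably expressing hERG, cultured at least 24 h at 37 °C, 5% CO2. Pipettes 3–5 MΩ. Current stabilized 3 min with vehicle before compound. Compound kept on until peak tail current stable (<5% change) for ~5 sweeps. Cisapride monohydrate used as reference.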"}, "[19]": {"experiment": "MRT (0 to infinity) in male Kunming mouse at 2 mg/kg, po by LC-MS/MS analysis", "format": "ADME, organism-based", "details": "in vivo", "in_short": "as §3"}, "[20]": {"experiment": "Tmax in male Kunming mouse at 2 mg/kg, po by LC-MS/MS analysis", "format": "ADME, organism-based", "details": "in vivo", "in_short": "as §3"}, "[21]": {"experiment": "Cmax in male Kunming mouse at 500 mg/kg, po by LC-MS/MS analysis", "format": "ADME, organism-based", "parameters": "route oral, dose 500 mg/kg", "details": "in vivo", "in_short": "as §2"}, "[22]": {"experiment": "Half-life in male Kunming mouse at 2 mg/kg, po by LC-MS/MS analysis", "format": "ADME, organism-based", "details": "in vivo", "in_short": "as §3"}, "[23]": {"experiment": "MRT (0 to infinity) in Sprague-Dawley rat at 20 mg/kg, po by LC-MS analysis", "format": "ADME, organism-based", "details": "in vivo"}, "[24]": {"experiment": "AUC (0 to infinity) in male Kunming mouse at 2 mg/kg, po by LC-MS/MS analysis", "format": "ADME, organism-based", "parameters": "time infinity, route oral, dose 2 mg/kg", "details": "in vivo", "in_short": "as §3"}, "[25]": {"experiment": "Cmax in Sprague-Dawley rat at 20 mg/kg, po by LC-MS analysis", "format": "ADME, organism-based", "parameters": "route oral, dose 20 mg/kg", "details": "in vivo"}, "[26]": {"experiment": "MRT (0 to infinity) in male Kunming mouse at 50 mg/kg, po by LC-MS/MS analysis", "format": "ADME, organism-based", "details": "in vivo", "in_short": "as §3"}, "[27]": {"experiment": "Half-life in Sprague-Dawley rat at 20 mg/kg, po by LC-MS analysis", "format": "ADME, organism-based", "details": "in vivo"}, "[28]": {"experiment": "Cmax in male Kunming mouse at 50 mg/kg, po by LC-MS/MS analysis", "format": "ADME, organism-based", "parameters": "route oral, dose 50 mg/kg", "details": "in vivo", "in_short": "as §3"}, "[29]": {"experiment": "Tmax in Sprague-Dawley rat at 20 mg/kg, po by LC-MS analysis", "format": "ADME, organism-based", "details": "in vivo"}, "[30]": {"experiment": "Oral bioavailability in Sprague-Dawley rat at 20 mg/kg by LC-MS analysis", "format": "ADME, organism-based", "details": "in vivo"}}, "data": [{"smiles": "O=C(CSc1nnc(Br)n1-c1ccc(C2CC2)c2ccccc12)NS(=O)(=O)c1ccc(Br)cc1", "values": [{"measurement": "bioavailability", "setting": "[1]", "value": 63.4, "unit": "%"}, {"measurement": "Activity", "setting": "Mus musculus", "value": 97.84, "unit": "%"}, {"measurement": "AUC(0-t)", "setting": "[2]", "value": 19.4, "unit": "µg·h/mL"}, {"measurement": "Tmax", "setting": "[3]", "value": 1.8, "unit": "h"}, {"measurement": "AUC(0-inf)", "setting": "[4]", "value": 19.6, "unit": "µg·h/mL"}, {"measurement": "half-life", "setting": "[5]", "value": 5, "unit": "h"}, {"measurement": "MRT inf", "setting": "[6]", "value": 5.6, "unit": "h"}, {"measurement": "half-life", "setting": "[7]", "value": 3.4, "unit": "h"}, {"measurement": "IC50", "setting": "[8]", "value": 31.7, "unit": "µM"}, {"measurement": "Cmax", "setting": "[9]", "value": 3400, "unit": "ng/mL"}]}, {"smiles": "CC(Sc1nc2ncccc2n1-c1ccc(C2CC2)c2ccccc12)C(=O)O", "note": "(racemic)", "values": [{"measurement": "Activity", "setting": "Mus musculus", "value": 92.89, "unit": "%"}, {"measurement": "Tmax", "setting": "[10]", "value": 18.7, "unit": "h"}, {"measurement": "Tmax", "setting": "[11]", "value": 1.67, "unit": "h"}, {"measurement": "MRT inf", "setting": "[12]", "value": 15.7, "unit": "h"}, {"measurement": "AUC(0-inf)", "setting": "[13]", "value": 2960, "unit": "µg·h/mL"}, {"measurement": "AUC(0-t)", "setting": "[14]", "value": 335, "unit": "µg·h/mL"}, {"measurement": "AUC(0-inf)", "setting": "[15]", "value": 335, "unit": "µg·h/mL"}, {"measurement": "half-life", "setting": "[16]", "value": 3.9, "unit": "h"}, {"measurement": "AUC(0-t)", "setting": "[17]", "value": 2960, "unit": "µg·h/mL"}, {"measurement": "IC50", "setting": "[18]", "value": "> 30", "unit": "µM"}, {"measurement": "MRT inf", "setting": "[19]", "value": 6.44, "unit": "h"}, {"measurement": "half-life", "setting": "[5]", "value": 3.1, "unit": "h"}, {"measurement": "Tmax", "setting": "[20]", "value": 0.5, "unit": "h"}, {"measurement": "Cmax", "setting": "[21]", "value": 149000, "unit": "ng/mL"}, {"measurement": "half-life", "setting": "[22]", "value": 4.24, "unit": "h"}, {"measurement": "MRT inf", "setting": "[23]", "value": 5.3, "unit": "h"}, {"measurement": "AUC(0-inf)", "setting": "[24]", "value": 13, "unit": "µg·h/mL"}, {"measurement": "Cmax", "setting": "[25]", "value": 15500, "unit": "ng/mL"}, {"measurement": "MRT inf", "setting": "[26]", "value": 6.16, "unit": "h"}, {"measurement": "half-life", "setting": "[27]", "value": 3.4, "unit": "h"}, {"measurement": "Cmax", "setting": "[28]", "value": 37900, "unit": "ng/mL"}, {"measurement": "Tmax", "setting": "[29]", "value": 2, "unit": "h"}, {"measurement": "bioavailability", "setting": "[30]", "value": 76.3, "unit": "%"}]}]}
